Laboratory results from ChEMBL document CHEMBL4765360, “Design, synthesis and biological evaluation of novel potent STAT3 inhibitors based on BBI608 for cancer therapy” (Eur J Med Chem, 2020).
Activity calls are given as the source filed them. The rule behind the calls is not given here.

Experiments:
MDA-MB-231 [1] = test: Induction of apoptosis in human MDA-MB-231 cells assessed as necrotic cells at 4 uM incubated for 24 hrs by annexin V-FITC and PI staining based flow cytometry analysis (reference value: 0.23 %); assay type: functional
[2] = target: T1, Signal transducer and activator of transcription 3 (Homo sapiens, UniProt P40763); test: Inhibition of STAT3 in human MDA-MB-231 cells assessed as reduction in c-myc expression incubated for 24 hrs by Western blot analysis; assay type: cell-based; conditions: dose 0.75-3 µM
T1 sequence (P40763 whole entry): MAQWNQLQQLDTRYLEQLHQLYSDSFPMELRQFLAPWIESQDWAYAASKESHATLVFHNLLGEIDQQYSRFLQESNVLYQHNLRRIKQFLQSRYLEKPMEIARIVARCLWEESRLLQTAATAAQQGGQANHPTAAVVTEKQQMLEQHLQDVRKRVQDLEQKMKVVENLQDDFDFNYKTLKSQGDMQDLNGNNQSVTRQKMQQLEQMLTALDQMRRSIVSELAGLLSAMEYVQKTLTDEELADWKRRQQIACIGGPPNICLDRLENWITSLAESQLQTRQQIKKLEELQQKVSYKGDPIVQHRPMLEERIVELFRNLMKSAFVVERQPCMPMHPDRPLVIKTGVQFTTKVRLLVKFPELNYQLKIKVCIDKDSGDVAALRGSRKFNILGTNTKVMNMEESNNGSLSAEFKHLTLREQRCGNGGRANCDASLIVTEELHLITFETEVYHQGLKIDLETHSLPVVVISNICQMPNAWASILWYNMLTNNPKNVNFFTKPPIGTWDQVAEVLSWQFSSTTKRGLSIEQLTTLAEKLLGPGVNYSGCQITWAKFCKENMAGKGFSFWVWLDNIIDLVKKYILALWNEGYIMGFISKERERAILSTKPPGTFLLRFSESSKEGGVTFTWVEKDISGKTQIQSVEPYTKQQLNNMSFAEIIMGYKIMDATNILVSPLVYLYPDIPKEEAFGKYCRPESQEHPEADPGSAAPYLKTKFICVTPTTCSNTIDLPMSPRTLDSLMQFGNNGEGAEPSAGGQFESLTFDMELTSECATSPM
Method in brief: (§1)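 MDA-MB-231 cells treated with a range of concentrations for 24 h. RIPA lysates with PMSF, 40 µg protein/lane, on 10% SDS-PAGE, then PVDF. Blocked in 5% milk/TBST for 2 h. Primary antibodies to STAT3, p-STAT3(Y705), STAT1, p-STAT1(Y701), c-Myc and Cyclin D1 overnight at 4 °C; GAPDH as loading control. HRP secondary for 1 h; ECL detection.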

[3] = Toxicity in BALB/c mouse xenografted with human MDA-MB-231 cells assessed as effect on body weight loss at 5 to 10 mg/kg, ip administered once daily for 21 days and measured for 21 days; assay type: organism-based; conditions: in vivo, 504 h, dose 5-10 mg/kg/day, time 21 day
Method in brief: (§2)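 Female BALB/c nude mice, 5 weeks old (16–18 g), were given 5×10^6 MDA-MB-231 cells subcutaneously. At ~50 mm³, mice were randomized to three groups (n=6): vehicle, 5 or 10 mg/kg i.p. daily for 21 days. Tumor volume (length×width²/2) was measured every 3 days and body weight recorded. Tumors were excised and weighed at the end. TGI derived versus control; mean ± SEM.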

MDA-MB-231 [4] = test: Induction of cell cycle arrest in human MDA-MB-231 cells assessed as G2/M phase accumulation at 2 uM incubated for 24 hrs by PI staining based flow cytometry analysis (reference value: 15.80 %); assay type: functional
MDA-MB-231 [5] = test: Effect on STAT1 expression in human MDA-MB-231 cells at 0.75 to 3 uM incubated for 24 hrs by Western blot analysis; assay type: functional, cell-based; conditions: dose 0.75-3 µM; method in brief: as §1
[6] = target: T1, Signal transducer and activator of transcription 3; test: Inhibition of STAT3 in human MDA-MB-231 cells assessed as reduction in STAT3 Y705 phosphorylation in nucleus at 3 uM incubated for 24 hrs by immunofluorescence staining based fluorescence microscopy; assay type: subcellular
Method in brief: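 MDA-MB-231 cells at 1×10^4 per dish, adhered overnight, then exposed to 3.0 µM for 24 h. Fixed in 4% paraformaldehyde and permeabilized with 0.5% Triton X-100. Blocked in 5% BSA for 1 h. Anti-p-STAT3 primary overnight at 4 °C, then Alexa Fluor 546 anti-rabbit for 1 h at RT. Hoechst nuclear stain; imaged by fluorescence microscopy.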

MDA-MB-231 [7] = test: Antitumor activity against human MDA-MB-231 cells xenografted in BALB/c mouse assessed as reduction in tumor growth at 5 mg/kg, ip administered once daily for 21 days and measured on day 21 relative to control; assay type: functional; conditions: MDA-MB-231, ip, 504 h, time 21 day, read-out: TGI; method in brief: as §2
Mus musculus = test: In vivo inhibition of STAT3 in BALB/c mouse xenografted with human MDA-MB-231 cells assessed as reduction in STAT3 Y705 phosphorylation in tumor tissue at 10 mg/kg, ip administered once daily for 21 days and measured on day 21 by immunofluorescent staining based fluorescence microscopy; assay type: functional, organism-based; conditions: dose 10.0 mg/kg/day, time 21.0 day
Method in brief: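 Tumors from the xenograft study (10 mg/kg i.p. daily, 21 days) were sectioned and fixed. Sections were stained with anti-p-STAT3 overnight at 4 °C, then Cy3 anti-rabbit secondary for 40 min at 37 °C. Nuclei stained with DAPI; imaged by fluorescence microscopy. Mean ± SEM, n=4.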

MDA-MB-231 [8] = test: Induction of cell cycle arrest in human MDA-MB-231 cells assessed as S phase accumulation at 1 uM incubated for 24 hrs by PI staining based flow cytometry analysis (reference value: 26.21 %); assay type: functional
[9] = target: T1, Signal transducer and activator of transcription 3; test: Displacement of 5-FAM-GpYLPQTV-NH2 from His-tagged STAT3 (unknown origin) (127 to 722 residues) incubated for 30 mins followed by fluorescent peptide probe addition and measured after 1 hr by fluorescence polarization based competition binding assay
[10] = target: T1, Signal transducer and activator of transcription 3; test: Inhibition of STAT3 in human MDA-MB-231 cells assessed as reduction in STAT3 Y705 phosphorylation incubated for 24 hrs by Western blot analysis; assay type: cell-based; conditions: dose 0.75-3 µM; method in brief: as §1
MDA-MB-231 [11] = test: Induction of apoptosis in human MDA-MB-231 cells assessed as viable cells at 2 uM incubated for 24 hrs by annexin V-FITC and PI staining based flow cytometry analysis (reference value: 93.37 %); assay type: functional; conditions: read-out: Activity
MDA-MB-231 [12] = test: Induction of apoptosis in human MDA-MB-231 cells assessed as early apoptotic cells at 4 uM incubated for 24 hrs by annexin V-FITC and PI staining based flow cytometry analysis (reference value: 2.69 %); assay type: functional
MDA-MB-468 = test: Antiproliferative activity against human MDA-MB-468 cells overexpressing STAT3 assessed as reduction in cell growth incubated for 48 hrs by CCK-8 assay; assay type: functional, cell-based; conditions: MDA-MB-468, 48 h
Method in brief: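 Cells seeded at 5000-7000/well and allowed to settle for 8 h at 37 °C, 5% CO2. Graded compound concentrations were then added in triplicate (DMSO <0.1%) for 48 h. Medium was replaced with 10% CCK-8 for 4 h (MDA-MB-231, MDA-MB-468) or 1 h (HepG2), and A450 was read. IC50 is mean ± SD of at least three independent experiments. HepG2 was grown in high-glucose DMEM with 10% FBS.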

MDA-MB-231 [13] = test: Induction of cell cycle arrest in human MDA-MB-231 cells assessed as G2/M phase accumulation at 4 uM incubated for 24 hrs by PI staining based flow cytometry analysis (reference value: 15.80 %); assay type: functional
MDA-MB-231 [14] = test: Induction of cell cycle arrest in human MDA-MB-231 cells assessed as G2/M phase accumulation at 1 uM incubated for 24 hrs by PI staining based flow cytometry analysis (reference value: 15.80 %); assay type: functional
MDA-MB-231 [15] = test: Induction of apoptosis in human MDA-MB-231 cells assessed as early apoptotic cells at 2 uM incubated for 24 hrs by annexin V-FITC and PI staining based flow cytometry analysis (reference value: 2.69 %); assay type: functional
MDA-MB-231 [16] = test: Antitumor activity against human MDA-MB-231 cells xenografted in BALB/c mouse assessed reduction in tumor weight at 10 mg/kg, ip administered once daily for 21 days and measured on day 21 relative to control; assay type: functional; set-up: scale not given: the % may be the effect or the level left; conditions: dose 10 mg/kg/day; time 21 day; method in brief: as §2
MDA-MB-231 [17] = test: Induction of apoptosis in human MDA-MB-231 cells assessed as necrotic cells at 1 uM incubated for 24 hrs by annexin V-FITC and PI staining based flow cytometry analysis (reference value: 0.23 %); assay type: functional
MDA-MB-231 [18] = test: Induction of cell cycle arrest in human MDA-MB-231 cells assessed as S phase accumulation at 4 uM incubated for 24 hrs by PI staining based flow cytometry analysis (reference value: 26.21 %); assay type: functional
MDA-MB-231 [19] = test: Induction of apoptosis in human MDA-MB-231 cells assessed as early apoptotic cells at 1 uM incubated for 24 hrs by annexin V-FITC and PI staining based flow cytometry analysis (reference value: 2.69 %); assay type: functional

inhibition [2]: Dose-dependent effect
inhibition [6]: Active
IC50 [9]: 5.18 µM
inhibition ([9]; time 1.5 hrs): Dose-dependent effect
inhibition [10]: Dose-dependent effect
IC50 (MDA-MB-468): 0.77 µM
Compound: COc1ccc(NC2=CC(=O)c3cc(C(C)=O)oc3C2=O)cc1
Activity (MDA-MB-231 [1]): 0.77%
Activity [3]: Non-Toxic
Activity (MDA-MB-231 [4]): 13.3%
Activity (MDA-MB-231 [5]): inactive
inhibition in vivo at 5 mg/kg/day (MDA-MB-231 [7]): 8.42%
inhibition (Mus musculus): Active
Activity (MDA-MB-231 [8]): 34.31%
viability at 2 µM (MDA-MB-231 [11]): 82.2%
Activity (MDA-MB-231 [12]): 10.25%
Activity (MDA-MB-231 [13]): 7.52%
Activity (MDA-MB-231 [14]): 16.27%
Activity (MDA-MB-231 [15]): 4.69%
Activity (MDA-MB-231 [16]): 45.19%
Activity (MDA-MB-231 [17]): 0.41%
Activity (MDA-MB-231 [18]): 57.09%
Activity (MDA-MB-231 [19]): 5.21%
